# From ChEMBL document CHEMBL3272061, “Experiments of synthesis of dl-camptothecin. 4. Synthesis and antileukemic activity of dl-camptothecin analogues” (J Med Chem, 1976)
# The source made the active and inactive calls. No cut-off for these calls is given here.
# Assays:
# [1] = Solubility of the compound; type: physicochemical
# [2] = tested on: L1210; assay: Antileukemic activity against mouse L1210 cells allografted in BDF1 mouse assessed as host survival at 20.8 umol/kg, ip after 30 days; type: functional, organism-based
# Summary of the method: (§1)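 BDF1 mice, 5 weeks old, were inoculated ip with 5×10^5 L1210 cells in 0.1 ml saline. Test groups were 4 male and 4 female mice; controls were 5 male and 5 female. Insoluble compounds were suspended in vehicle. Dosing was ip, either once on the day after inoculation or daily for 5 days. Read-out was increase in life span over controls. Mice alive beyond 30 days were counted as 30 days and scored as survivors.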
# [3] = tested on: L1210; assay: Antileukemic activity against mouse L1210 cells allografted in BDF1 mouse assessed as increase in life span of host at 52.1 umol/kg, ip relative to control; type: functional
# Summary of the method: (§2)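 BDF1 mice, 5 weeks old, were inoculated ip with 5×10^5 L1210 cells; test groups had 4 males and 4 females, controls 5 males and 5 females. A single ip dose was given on the day after inoculation, as a suspension in vehicle for the insoluble compounds. Read-out was increase in life span over controls, with survivors past 30 days counted as 30 days.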
# [4] = species on record: Mus musculus; assay: Toxicity in mouse L1210 cells allografted BDF1 mouse; type: organism-based
# [5] = tested on: L1210; assay: Antileukemic activity against mouse L1210 cells allografted in BDF1 mouse assessed as increase in life span of host at 20.8 umol/kg, ip relative to control; type: functional; summary of the method: as §2
# [6] = tested on: L1210; assay: Antileukemic activity against mouse L1210 cells allografted in BDF1 mouse assessed as increase in life span of host at 27.8 umol/kg, ip qd for 5 days relative to control; type: functional; settings: 120 h
# Summary of the method: (§3)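 BDF1 mice, 5 weeks old, were inoculated ip with 5×10^5 L1210 cells; test groups had 4 males and 4 females, controls 5 males and 5 females. Dosing was ip, five times over the 5 days after inoculation, as a suspension in vehicle for the insoluble compounds. Read-out was increase in life span over controls.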
# [7] = tested on: L1210; assay: Antileukemic activity against mouse L1210 cells allografted in BDF1 mouse assessed as increase in life span of host at 278 umol/kg, ip relative to control; type: functional; summary of the method: as §2
# [8] = tested on: L1210; assay: Antileukemic activity against mouse L1210 cells allografted in BDF1 mouse assessed as increase in life span of host at 27.8 umol/kg, po qd for 4 days relative to control; type: functional; settings: 96 h
# [9] = tested on: L1210; assay: Antileukemic activity against mouse L1210 cells allografted in BDF1 mouse assessed as increase in life span of host at 5.56 umol/kg, ip relative to control; type: functional; summary of the method: as §2
# [10] = tested on: L1210; assay: Antileukemic activity against mouse L1210 cells allografted in BDF1 mouse assessed as increase in life span of host at 13.8 umol/kg, po qd for 4 days relative to control; type: functional; settings: 96 h
# [11] = tested on: L1210; assay: Antileukemic activity against mouse L1210 cells allografted in BDF1 mouse assessed as increase in life span of host at 5.56 umol/kg, po qd for 4 days relative to control; type: functional; settings: 96 h
# [12] = tested on: L1210; assay: Antileukemic activity against mouse L1210 cells allografted in BDF1 mouse assessed as increase in life span of host at 1.11 umol/kg, sc qd for 5 days relative to control; type: functional; settings: 120 h
# [13] = tested on: L1210; assay: Antileukemic activity against mouse L1210 cells allografted in BDF1 mouse assessed as increase in life span of host at 5.56 umol/kg, sc qd for 5 days relative to control; type: functional; settings: 120 h
# [14] = tested on: L1210; assay: Antileukemic activity against mouse L1210 cells allografted in BDF1 mouse assessed as increase in life span of host at 5.56 umol/kg, ip qd for 5 days relative to control; type: functional; settings: 120 h; summary of the method: as §3
# [15] = tested on: L1210; assay: Antileukemic activity against mouse L1210 cells allografted in BDF1 mouse assessed as increase in life span of host at 13.8 umol/kg, sc qd for 5 days relative to control; type: functional; settings: 120 h
# [16] = tested on: L1210; assay: Antileukemic activity against mouse L1210 cells allografted in BDF1 mouse assessed as increase in life span of host at 69.4 umol/kg, ip relative to control; type: functional; summary of the method: as §2
# [17] = tested on: L1210; assay: Antileukemic activity against mouse L1210 cells allografted in BDF1 mouse assessed as increase in life span of host at 13.8 umol/kg, ip qd for 5 days relative to control; type: functional; settings: 120 h; summary of the method: as §1
# [18] = tested on: L1210; assay: Antileukemic activity against mouse L1210 cells allografted in BDF1 mouse assessed as increase in life span of host at 27.8 umol/kg, ip relative to control; type: functional; summary of the method: as §2
# [19] = tested on: L1210; assay: Antileukemic activity against mouse L1210 cells allografted in BDF1 mouse assessed as increase in life span of host at 5.21 umol/kg, ip relative to control; type: functional; summary of the method: as §2
# [20] = tested on: L1210; assay: Antileukemic activity against mouse L1210 cells allografted in BDF1 mouse assessed as increase in life span of host at 139 umol/kg, ip relative to control; type: functional; summary of the method: as §1
# [21] = tested on: L1210; assay: Antileukemic activity against mouse L1210 cells allografted in BDF1 mouse assessed as increase in life span of host at 1.11 umol/kg, ip qd for 5 days relative to control; type: functional; settings: 120 h; summary of the method: as §1
# [22] = tested on: L1210; assay: Antileukemic activity against mouse L1210 cells allografted in BDF1 mouse assessed as increase in life span of host at 27.8 umol/kg, sc qd for 5 days relative to control; type: functional; settings: 120 h
# [23] = tested on: L1210; assay: Antileukemic activity against mouse L1210 cells allografted in BDF1 mouse assessed as host survival at 22.8 umol/kg, ip after 30 days; type: functional, organism-based; summary of the method: as §1
# [24] = tested on: L1210; assay: Antileukemic activity against mouse L1210 cells allografted in BDF1 mouse assessed as host survival at 4.17 umol/kg, ip after 30 days; type: functional, organism-based; summary of the method: as §1
# [25] = tested on: L1210; assay: Antileukemic activity against mouse L1210 cells allografted in BDF1 mouse assessed as host survival at 57.1 umol/kg, ip after 30 days; type: functional, organism-based; summary of the method: as §1
# [26] = tested on: L1210; assay: Antileukemic activity against mouse L1210 cells allografted in BDF1 mouse assessed as increase in life span of host at 57.1 umol/kg, ip relative to control; type: functional; summary of the method: as §2
# [27] = tested on: L1210; assay: Antileukemic activity against mouse L1210 cells allografted in BDF1 mouse assessed as increase in life span of host at 22.8 umol/kg, ip relative to control; type: functional; summary of the method: as §2
# [28] = tested on: L1210; assay: Antileukemic activity against mouse L1210 cells allografted in BDF1 mouse assessed as increase in life span of host at 4.17 umol/kg, ip relative to control; type: functional; summary of the method: as §2
# [29] = tested on: L1210; assay: Antileukemic activity against mouse L1210 cells allografted in BDF1 mouse assessed as increase in life span of host at 25 umol/kg, ip qd for 5 days relative to control; type: functional; settings: 120 h; summary of the method: as §3
# [30] = tested on: L1210; assay: Antileukemic activity against mouse L1210 cells allografted in BDF1 mouse assessed as increase in life span of host at 12.5 umol/kg, po qd for 5 days relative to control; type: functional; settings: 120 h
# [31] = tested on: L1210; assay: Antileukemic activity against mouse L1210 cells allografted in BDF1 mouse assessed as increase in life span of host at 12.5 umol/kg, ip qd for 5 days relative to control; type: functional; settings: 120 h; summary of the method: as §1
# [32] = tested on: L1210; assay: Antileukemic activity against mouse L1210 cells allografted in BDF1 mouse assessed as increase in life span of host at 5 umol/kg, ip qd for 5 days relative to control; type: functional; settings: 120 h; summary of the method: as §3
# [33] = tested on: L1210; assay: Antileukemic activity against mouse L1210 cells allografted in BDF1 mouse assessed as increase in life span of host at 5 umol/kg, po qd for 5 days relative to control; type: functional; settings: 120 h
# [34] = tested on: L1210; assay: Antileukemic activity against mouse L1210 cells allografted in BDF1 mouse assessed as increase in life span of host at 1 umol/kg, sc qd for 5 days relative to control; type: functional; settings: 120 h
# [35] = tested on: L1210; assay: Antileukemic activity against mouse L1210 cells allografted in BDF1 mouse assessed as increase in life span of host at 1 umol/kg, ip qd for 5 days relative to control; type: functional; settings: 120 h; summary of the method: as §1
# [36] = tested on: L1210; assay: Antileukemic activity against mouse L1210 cells allografted in BDF1 mouse assessed as increase in life span of host at 5 umol/kg, sc qd for 5 days relative to control; type: functional; settings: 120 h
# [37] = tested on: L1210; assay: Antileukemic activity against mouse L1210 cells allografted in BDF1 mouse assessed as increase in life span of host at 25 umol/kg, sc qd for 5 days relative to control; type: functional; settings: 120 h
# [38] = tested on: L1210; assay: Antileukemic activity against mouse L1210 cells allografted in BDF1 mouse assessed as increase in life span of host at 25 umol/kg, po qd for 4 days relative to control; type: functional; settings: 96 h
smiles,measurement,setting,value
CCOCc1c(C(O)(CC(=O)OCC)C(=O)OCC)cc2n(c1=O)Cc1cc3ccccc3nc1-2 (stereo unspecified),solubility,[1],Insoluble
same,Activity,[2],inactive
same,ILS at 52.1 µmol/kg,[3],> 170%
same,Activity,[4],Toxic
same,ILS at 20.8 µmol/kg,[5],55%
C=CCC1(O)C(=O)OCc2c1cc1n(c2=O)Cc2cc3ccccc3nc2-1 (racemic),ILS at 27.8 µmol/kg,[6],-13%
same,solubility,[1],Insoluble
same,ILS at 278 µmol/kg,[7],-43%
same,ILS at 27.8 µmol/kg,[8],-1%
same,ILS at 5.56 µmol/kg,[9],16%
same,ILS at 13.8 µmol/kg,[10],-1%
same,ILS at 5.56 µmol/kg,[11],3%
same,ILS at 1.11 µmol/kg,[12],-1%
same,ILS at 5.56 µmol/kg,[13],4%
same,ILS at 5.56 µmol/kg,[14],42%
same,Activity,[4],Toxic
same,ILS at 13.8 µmol/kg,[15],26%
same,ILS at 69.4 µmol/kg,[16],> 155%
same,ILS at 13.8 µmol/kg,[17],> 105%
same,ILS at 27.8 µmol/kg,[18],84%
same,ILS at 5.21 µmol/kg,[19],-5%
same,ILS at 139 µmol/kg,[20],> 60%
same,ILS at 1.11 µmol/kg,[21],14%
same,ILS at 27.8 µmol/kg,[22],51%
O=C(CC1(O)C(=O)OCc2c1cc1n(c2=O)Cc2cc3ccccc3nc2-1)c1ccccc1 (racemic),Activity,[23],inactive
same,Activity,[24],inactive
same,Activity,[25],inactive
same,solubility,[1],Insoluble
same,ILS at 57.1 µmol/kg,[26],21%
same,ILS at 22.8 µmol/kg,[27],10%
same,ILS at 4.17 µmol/kg,[28],26%
C=CCC1(O)C(=O)OCc2c1cc1n(c2=O)Cc2cc3ccccc3nc2-1 (stereo unspecified),ILS at 25 µmol/kg,[29],> 118%
same,ILS at 12.5 µmol/kg,[30],40%
same,ILS at 12.5 µmol/kg,[31],58%
same,ILS at 5 µmol/kg,[32],13%
same,ILS at 5 µmol/kg,[33],12%
same,ILS at 1 µmol/kg,[34],-2%
same,ILS at 1 µmol/kg,[35],-2%
same,ILS at 5 µmol/kg,[36],9%
same,ILS at 25 µmol/kg,[37],72%
same,ILS at 25 µmol/kg,[38],21%
